Assay results: ChEMBL document CHEMBL1123648, “Synthesis, chemical reactivity, and antileukemic activity of 5-substituted 6,7-bis(hydroxymethyl)pyrrolo[1,2-c]thiazole biscarbamates and the corresponding sulfoxides and sulfones” (1987)

How the values were obtained:
[1] = Percent increase in life span of test animals compared to untreated tumor-bearing control group A animals at a dose of 100 mg/kg; assay type: functional; conditions: Mus musculus
P388 [2] = test: Log cell population relative to cell population at the beginning of treatment compared to control group A at a dose of 200 mg/kg; assay type: functional, Mus musculus
P388 [3] = test: Log cell population relative to cell population at the beginning of treatment compared to control group A at a dose of 50 mg/kg; assay type: functional, Mus musculus
[4] = Percent increase in life span of test animals compared to untreated tumor-bearing control group A animals at a dose of 50 mg/kg; assay type: functional; conditions: Mus musculus
[5] = Percent increase in life span of test animals compared to untreated tumor-bearing control group A animals at a dose of 200 mg/kg; assay type: functional; conditions: Mus musculus
[6] = Antileukemic activity against Murine P388 lymphocytic leukemia, body weight difference of the test animals compared to control group A animals at a dose of 100 mg/kg; assay type: functional, Mus musculus; design: unit not given here
Procedure, shortened: (§1)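 CD2F1 mice implanted intraperitoneally with ascitic fluid carrying ca. 1×10^6 P388 cells, under the NCI protocol. Dosing was intraperitoneal, starting 24 h after inoculation, then every 24 h for five doses in total. The body weight difference of treated mice is taken against untreated controls. Toxicity day survivors are the mice alive at day five out of those tested.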

[7] = Antileukemic activity against Murine P388 lymphocytic leukemia, body weight difference of the test animals compared to control group A animals at a dose of 200 mg/kg; assay type: functional, Mus musculus; procedure, shortened: as §1
[8] = Toxicity day survivors expressed as number of animals that survived to day five/ number of test animals under control group A at a dose of 100 mg/kg; 6 survived out of 6; assay type: functional, Mus musculus
[9] = Toxicity day survivors expressed as number of animals that survived to day five/ number of test animals under control group A at a dose of 50 mg/kg; 6 survived out of 6; assay type: functional, Mus musculus
[10] = Antileukemic activity against Murine P388 lymphocytic leukemia, body weight difference of the test animals compared to control group A animals at a dose of 50 mg/kg; assay type: functional, Mus musculus; design: unit not given here; procedure, shortened: as §1
[11] = Antileukemic activity against Murine P388 lymphocytic leukemia, body weight difference of the test animals compared to control group A animals at a dose of 400 mg/kg; assay type: functional, Mus musculus; procedure, shortened: as §1
[12] = Toxicity day survivors expressed as number of animals that survived to day five/ number of test animals under control group A at a dose of 200 mg/kg; 6 survived out of 6; assay type: functional, Mus musculus
P388 [13] = test: Log cell population relative to cell population at the beginning of treatment compared to control group A at a dose of 100 mg/kg; assay type: functional, Mus musculus
[14] = Toxicity day survivors expressed as number of animals that survived to day five/ number of test animals under control group A at a dose of 400 mg/kg; 3 survived out of 6; assay type: functional, Mus musculus
[15] = Percent increase in life span of test animals compared to untreated tumor-bearing control group A animals at a dose of 400 mg/kg; assay type: functional; conditions: Mus musculus
[16] = Toxicity day survivors expressed as number of animals that survived to day five/ number of test animals under control group A at a dose of 400 mg/kg; 6 survived out of 6; assay type: functional, Mus musculus
[17] = Toxicity day survivors expressed as number of animals that survived to day five/ number of test animals under control group A at a dose of 25 mg/kg; 6 survived out of 6; assay type: functional, Mus musculus
[18] = Percent increase in life span of test animals compared to untreated tumor-bearing control group A animals at a dose of 25 mg/kg; assay type: functional; conditions: Mus musculus
[19] = Antileukemic activity against Murine P388 lymphocytic leukemia, body weight difference of the test animals compared to control group A animals at a dose of 25 mg/kg; assay type: functional, Mus musculus; design: unit not given here; procedure, shortened: as §1
[20] = Percent increase in life span of test animals compared to untreated tumor-bearing control group C animals at a dose of 50 mg/kg; assay type: functional; conditions: Mus musculus
[21] = Toxicity day survivors expressed as number of animals that survived to day five/ number of test animals under control group C at a dose of 100 mg/kg; 6 survived out of 6; assay type: functional, Mus musculus
[22] = Antileukemic activity against Murine P388 lymphocytic leukemia, body weight difference of the test animals compared to control group C animals at a dose of 50 mg/kg; assay type: functional, Mus musculus; design: unit not given here; procedure, shortened: as §1
[23] = Toxicity day survivors expressed as number of animals that survived to day five/ number of test animals under control group C at a dose of 25 mg/kg; 6 survived out of 6; assay type: functional, Mus musculus
[24] = Toxicity day survivors expressed as number of animals that survived to day five/ number of test animals under control group C at a dose of 50 mg/kg; 6 survived out of 6; assay type: functional, Mus musculus
P388 [25] = test: Log cell population relative to cell population at the beginning of treatment compared to control group C at a dose of 50 mg/kg; assay type: functional, Mus musculus
[26] = Percent increase in life span of test animals compared to untreated tumor-bearing control group C animals at a dose of 25 mg/kg; assay type: functional; conditions: Mus musculus
[27] = Antileukemic activity against Murine P388 lymphocytic leukemia, body weight difference of the test animals compared to control group C animals at a dose of 100 mg/kg; assay type: functional, Mus musculus; design: unit not given here; procedure, shortened: as §1
P388 [28] = test: Log cell population relative to cell population at the beginning of treatment compared to control group C at a dose of 25 mg/kg; assay type: functional, Mus musculus
[29] = Antileukemic activity against Murine P388 lymphocytic leukemia, body weight difference of the test animals compared to control group C animals at a dose of 25 mg/kg; assay type: functional, Mus musculus; procedure, shortened: as §1
[30] = Toxicity day survivors expressed as number of animals that survived to day five/ number of test animals under control group C at a dose of 200 mg/kg; 6 survived out of 6; assay type: functional, Mus musculus
[31] = Antileukemic activity against Murine P388 lymphocytic leukemia, body weight difference of the test animals compared to control group C animals at a dose of 200 mg/kg; assay type: functional, Mus musculus; procedure, shortened: as §1
[32] = Percent increase in life span of test animals compared to untreated tumor-bearing control group B animals at a dose of 6.25 mg/kg; assay type: functional; conditions: Mus musculus
[33] = Antileukemic activity against Murine P388 lymphocytic leukemia, body weight difference of the test animals compared to control group B animals at a dose of 100 mg/kg; assay type: functional, Mus musculus; design: unit not given here; procedure, shortened: as §1
[34] = Antileukemic activity against Murine P388 lymphocytic leukemia, body weight difference of the test animals compared to control group B animals at a dose of 25 mg/kg; assay type: functional, Mus musculus; design: unit not given here; procedure, shortened: as §1
[35] = Toxicity day survivors expressed as number of animals that survived to day five/ number of test animals under control group B at a dose of 100 mg/kg; 6 survived out of 6; assay type: functional, Mus musculus
[36] = Antileukemic activity against Murine P388 lymphocytic leukemia and toxicity day survivors expressed as number of animals that survived to day five/ number of test animals under control group B at a dose of 6.5 mg/kg; 6 survived out of 6; assay type: functional, Mus musculus
[37] = Antileukemic activity against Murine P388 lymphocytic leukemia, body weight difference of the test animals compared to control group B animals at a dose of 12.5 mg/kg; assay type: functional, Mus musculus; design: unit not given here; procedure, shortened: as §1
P388 [38] = test: Log cell population relative to cell population at the beginning of treatment compared to control group B at a dose of 6.25 mg/kg; assay type: functional, Mus musculus
[39] = Toxicity day survivors expressed as number of animals that survived to day five/ number of test animals under control group B at a dose of 25 mg/kg; 6 survived out of 6; assay type: functional, Mus musculus
[40] = Toxicity day survivors expressed as number of animals that survived to day five/ number of test animals under control group B at a dose of 12.5 mg/kg; assay type: functional, Mus musculus
[41] = Percent increase in life span of test animals compared to untreated tumor-bearing control group B animals at a dose of 12.5 mg/kg; assay type: functional; conditions: Mus musculus
[42] = Antileukemic activity against Murine P388 lymphocytic leukemia, body weight difference of the test animals compared to control group B animals at a dose of 50 mg/kg; assay type: functional, Mus musculus; design: unit not given here; procedure, shortened: as §1
[43] = Toxicity day survivors expressed as number of animals that survived to day five/ number of test animals under control group B at a dose of 50 mg/kg; 6 survived out of 6; assay type: functional, Mus musculus
[44] = Antileukemic activity against Murine P388 lymphocytic leukemia, body weight difference of the test animals compared to control group B animals at a dose of 6.25 mg/kg; assay type: functional, Mus musculus; procedure, shortened: as §1
[45] = Percent increase in life span of test animals compared to untreated tumor-bearing control group B animals at a dose of 50 mg/kg; assay type: functional; conditions: Mus musculus

SMILES: Cc1c(COC(=O)NC(C)C)c(COC(=O)NC(C)C)c2n1C[S+]([O-])C2 (stereo not given)
- ILS at 100 mg/kg [1]: 32%
- KE (P388 [2]): 3.94
- KE (P388 [3]): -0.69
- ILS at 50 mg/kg [4]: 26%
- ILS at 200 mg/kg [5]: 76%
- BWD [6]: -0.1
- BWD [7]: -2.6
- TDS [8]: 6
- TDS [9]: 6
- BWD [10]: -0.6
- BWD [11]: -4.5
- TDS [12]: 6
- KE (P388 [13]): -0.08
- TDS [14]: 3

SMILES: CC(C)NC(=O)OCc1c(COC(=O)NC(C)C)c(-c2ccc(Cl)c(Cl)c2)n2c1CSC2
- ILS at 100 mg/kg [1]: -13%
- ILS at 50 mg/kg [4]: -12%
- ILS at 400 mg/kg [15]: -11%
- TDS [16]: 6
- ILS at 200 mg/kg [5]: -12%
- TDS [17]: 6
- BWD [6]: -0.9
- BWD [7]: -1.7
- TDS [8]: 6
- TDS [9]: 6
- BWD [10]: -1.3
- BWD [11]: -1.3
- ILS at 25 mg/kg [18]: -9%
- TDS [12]: 6
- BWD [19]: -1.3

SMILES: CNC(=O)OCc1c(COC(=O)NC)c2n(c1C)CSC2
- ILS at 50 mg/kg [20]: 32%
- TDS [21]: 6
- BWD [22]: -1.7
- TDS [23]: 6
- TDS [24]: 6
- KE (P388 [25]): 0
- ILS at 25 mg/kg [26]: 26%
- BWD [27]: -2.2
- KE (P388 [28]): -0.03
- BWD [29]: -1
- TDS [30]: 6
- BWD [31]: -1.9

SMILES: CC(C)NC(=O)OCc1c(COC(=O)NC(C)C)c(-c2ccc(Cl)c(Cl)c2)n2c1CS(=O)(=O)C2
- ILS at 6.25 mg/kg [32]: 1%
- BWD [33]: -2.3
- BWD [34]: 0.4
- TDS [35]: 6
- TDS [36]: 6
- BWD [37]: 1.3
- KE (P388 [38]): -1.47
- TDS [39]: 6
- TDS [40]: 6
- ILS at 12.5 mg/kg [41]: -13%
- BWD [42]: -0.8
- TDS [43]: 6
- BWD [44]: -0.6
- ILS at 50 mg/kg [45]: -14%
